Experimental data from different studies.
Each line is one published result; the experiments were not run side by side.

Structure (SMILES)	method	matrix	time	pH	temperature	notes	solubility
CN(C)CCCN1c2ccccc2Sc2ccc(Cl)cc21	–	FaSSIF	24 h	pH 7.4	37 °C	–	810 µg/mL
Cn1c(-c2nc3cc(C(=O)N4CCCC(N)C4)ccc3n2C)cc2ccccc21 (stereo not shown)	–	aqueous buffer	–	–	–	–	> 350 µM
CC(C)CC(=O)N1CCC[C@H](COc2cccc3c2C(N)=NS(=O)(=O)[N-]3)C1.[Na+]	–	ethanol	–	–	–	–	217000 µM
CCOC(=O)c1ccc(N)cc1	–	PBS	–	pH 7.4	–	–	890 µg/mL
CCCn1nc(C(=O)N2CCCCC2)c2c1CCC(N(C)Cc1ccc(F)cc1)C2 (stereo not shown)	–	PBS	16 h	pH 7.4	–	–	2420 µM
CCC(F)(F)c1nc2nc(C)cc(Nc3ccc(S(F)(F)(F)(F)F)cc3)n2n1	nephelometry	aqueous buffer	–	pH 6.5	–	–	15 to 30 µM
Cc1c(F)cccc1Nc1nc(NCc2ccccc2)c2ccccc2n1	–	aqueous buffer	–	pH 6.2	–	–	0.05 µg/mL
CC[C@H](C)[C@H](NC(=O)[C@H](CO)NC(=O)[C@H](CCCNC(=N)N)NC(C)=O)C(=O)N[C@H]1CSSC[C@@H](C(=O)N[C@H](C(N)=O)[C@@H](C)O)NC(=O)[C@H](CCCNC(=N)N)NC(=O)[C@H](Cc2c[nH]cn2)NC(=O)[C@H](C)NC(=O)CNC(=O)[C@H](Cc2c[nH]c3ccccc23)NC(=O)[C@H](CC(=O)O)NC(=O)[C@H](CCC(N)=O)NC(=O)[C@H](Cc2c[nH]c3ccccc23)NC(=O)[C@H](C(C)C)NC1=O	–	PBS	–	pH 7.4	–	–	3690 µg/mL
COc1cccc2c(NCc3ccccc3)nc(N3CCNc4ccccc43)nc12	–	aqueous buffer	–	pH 5	–	–	28.2 µg/mL
NC1CCN(c2nccc3[nH]c(-c4ccc(F)c(F)c4)nc23)CC1	shake flask	aqueous buffer	–	pH 6.5	–	–	> 200 µM
COc1cccc(OC)c1-c1nc(C(=O)N[C@@H](CC(C)C)C(=O)O)cn1-c1ccnc2cc(Cl)ccc12	–	aqueous buffer	–	pH 7.4	–	–	> 52 µg/mL
O=C(Nc1cc(F)c(F)c(F)c1)c1ccc(F)c(S(=O)(=O)NCc2cccc(B(O)O)c2)c1	–	aqueous buffer	–	pH 7	–	–	329 µg/mL
CC(=O)N1CCN(c2ccc(OCC3COC(Cn4ccnc4)(c4ccc(Cl)cc4Cl)O3)cc2)CC1 (stereo not shown)	–	PBS	–	pH 7.4	–	–	55.6 µM
Cc1cc(Nc2ccc(Cl)cc2)n2nc(C(C)C)nc2n1	nephelometry	aqueous buffer	–	pH 6.5	–	–	83 to 170 µM
COc1cc(/C=C/C(=O)CC(=O)/C=C/c2ccc(O)c(OC)c2)ccc1O	absorbance	water	–	–	–	–	0.56 µg/mL
C[C@@H]1CN(c2nc3cc(Cl)ccc3n2Cc2ccccc2)C[C@H](C)N1	shake flask	aqueous buffer	20 h	pH 6.5	25 °C	–	140 µM
CCOc1ccc2cc(-c3nn(C4CCCCCC4)c(N)c3C(N)=O)ccc2n1	–	PBS	–	pH 6.5	25 °C	–	46.5 µM
Cc1cc(Nc2ccc(S(F)(F)(F)(F)F)cc2)n2nc(C(C)(F)F)nc2n1	nephelometry	aqueous buffer	–	pH 6.5	–	–	30 to 60 µM
O=C(Nc1c2c(cc3c1CCC3)CCC2)NS(=O)(=O)/C=C/c1nccs1	–	simulated gastric fluid	24 h	–	37 °C	acidic	< 5 µg/mL
OCCOc1cccc2c(NCc3ccccc3)nc(N3CCOc4ccccc43)nc12	–	aqueous buffer	–	pH 5	–	–	21.5 µg/mL
Cc1cc(Nc2ccc(C(F)(F)F)cc2)n2nc(C(C)(F)F)nc2n1	nephelometry	aqueous buffer	–	pH 6.5	–	–	70 to 140 µM
Cc1ccc(S(=O)(=O)NCc2ccc(C(=O)NCCN(Cc3ccccc3)C(C)C)cc2)cc1	–	aqueous buffer	–	pH 7.4	–	–	0.79 µg/mL
COC(=O)c1ccc(N)cc1	–	PBS	–	pH 7.4	–	–	1800 µg/mL
Cl.c1ccc(Cn2c(N3CCNCC3)nc3cc(-c4cc[nH]n4)ccc32)cc1	shake flask	aqueous buffer	20 h	pH 6.5	25 °C	–	195 µM
COc1cccc(OC)c1-c1cc(C(=O)N[C@@H](CC(C)C)C(=O)O)nn1-c1ccnc2cc(Cl)ccc12	–	aqueous buffer	–	pH 5	–	–	52.9 µg/mL
O=C(O)c1ccc(-c2nnc(-c3ncccn3)nn2)cc1	–	water	–	–	–	–	≤ 200 µM
Cc1c(F)cccc1NC(=O)Nc1ccc(Cl)c(S(=O)(=O)[C@H]2CCCNC2)c1O	–	aqueous buffer	4 h	pH 3	–	–	161 µg/mL
Nc1cccc(S(=O)(=O)N2CCCN(S(=O)(=O)c3ccc4c(c3)OCCO4)CC2)c1	–	aqueous buffer	–	–	–	–	29 µg/mL

Structure (SMILES)	method	matrix	time	pH	temperature	notes	solubility
[Cl-].c1ccc2nc(Cn3c[n+](Cc4ccc5ccccc5n4)c4ccccc43)ccc2c1	–	water	–	–	–	–	> 500 µg/mL
COCc1nn(Cc2ccc(Cn3ccccc3=O)cc2)cc1C(=O)NCc1c(F)ccc(OC)c1F	–	FaSSIF	4 h	pH 6.5	–	–	9 µg/mL
CCOc1ccc2cc(-c3nn(C4CCCC4)c(N)c3C(N)=O)cnc2c1	–	PBS	–	pH 6.5	25 °C	–	98.7 µM
CCCCCCCCN1CCCC1=O	–	PBS	48 h	pH 7.4	25 °C	–	4800 µM
CCCCCCCCCCCCCC(=O)Nc1ccc(CP(=O)(O)O)cc1	–	water	–	–	–	–	1000 µg/mL
CS(=O)(=O)c1ccc2c(c1)nc(C1CCNCC1)n2Cc1ccccc1.Cl	shake flask	aqueous buffer	20 h	pH 6.5	25 °C	–	200 µM
Brc1ccccc1CNc1nc(NCc2ccccc2)c2ccccc2n1	–	aqueous buffer	–	pH 7.4	–	–	0.14 µg/mL
CC(C)N1CCN(Cc2cnc(-c3cc(-c4cccc5[nH]ccc45)cc4[nH]ncc34)o2)CC1	–	aqueous buffer	–	pH 10	–	–	1 µg/mL
COc1cc(Cl)c(C(=O)N[C@@H](CN[C@H]2CC[C@@H](N)CC2)Cc2ccc(C#N)cc2)cc1-c1ccc(CN[C@H](C)c2ccc(C)cc2)o1	–	aqueous buffer	–	pH 6.5	–	–	> 3070 µg/mL
COc1cc(OC)cc(N(CCNC(C)C)c2ccc3ncc(-c4cnn(C)c4)nc3c2)c1	–	aqueous buffer	–	pH 3.96	–	–	23200 µg/mL
CCCCCCCCO	–	PBS	48 h	pH 7.4	25 °C	–	6000 µM
O=C(Nc1ccc(S(=O)(=O)N2CCC(Cl)CC2)cc1)c1ccc([N+](=O)[O-])o1	–	aqueous buffer	–	pH 6.2	–	–	9.2 µM
Clc1cccc(Nc2nc(NCc3cccc(Br)c3)c3ccccc3n2)c1	–	aqueous buffer	–	pH 6.2	–	–	0.02 µg/mL
O=C(O)Cc1ccccc1Nc1c(Cl)cccc1Cl	–	PBS	–	pH 7.4	–	–	1940 µg/mL
Fc1ccc(-c2nc3c(N4CCN5CCC4CC5)nccc3[nH]2)cc1F	shake flask	aqueous buffer	–	pH 6.5	–	–	> 200 µM
N=C(N)NCc1ccc(NC(=O)C23CCC(C(=O)Nc4ccc(C5=CCN(C(=N)N)CC5)cc4)(CC2)CC3)cc1	shake flask	aqueous buffer	–	pH 7.4	–	–	46 µg/mL
Cc1ccc(Nc2nc(NCc3ccccc3)c3ccccc3n2)cc1F	–	aqueous buffer	–	pH 7.4	–	–	0.05 µg/mL
CCOc1ccc2cc(-c3nn(C(C)(C)C)c(N)c3C(N)=O)ccc2n1	–	PBS	–	pH 6.5	25 °C	–	83.5 µM
O=C(Nc1ccc(C(F)(F)F)cc1)N1CCC(Cc2cccc(Oc3ccc(C(F)(F)F)cn3)c2)CC1	–	water	48 h	–	37 °C	–	0.0016 µM
CNC(=O)c1ccc(N(Cc2ccc(C3CCCCC3)cn2)C(=O)[C@H]2CCN2S(=O)(=O)c2c(F)c(F)c(F)c(F)c2F)cc1O	–	simulated gastric fluid	–	–	–	–	115 µg/mL
c1ccc(CNc2nc(N3CCOc4ccccc43)nc3ccccc23)cc1	–	aqueous buffer	–	pH 5	–	–	25.2 µg/mL
O=C(NCCN1CCCC1)c1cc(-c2ccc(CN3CCOCC3)cc2)nc2ccc(F)cc12	–	aqueous buffer	–	pH 7.4	–	–	2800 µM
Brc1cccc2c(NCc3ccccc3)nc(NCc3ccccc3)nc12	–	aqueous buffer	–	pH 7.4	–	–	< 0.01 µg/mL
Cc1cc(Nc2ccc(S(F)(F)(F)(F)F)cc2)n2nc(C3CC3)nc2n1	nephelometry	aqueous buffer	–	pH 6.5	–	–	16 to 32 µM
CCOc1ccc2cc(-c3nn(C4CCCCCC4)c(N)c3C(N)=O)cnc2c1	–	PBS	–	pH 6.5	25 °C	–	8.5 µM
CN1CCC(N2CCCN(c3nccc4[nH]c(-c5ccc(F)c(F)c5)nc34)CC2)CC1	shake flask	aqueous buffer	–	pH 6.5	–	–	> 200 µM
NCCNc1nc2cc(Cl)ccc2n1Cc1ccccc1	shake flask	aqueous buffer	20 h	pH 6.5	25 °C	–	≥ 200 µM
